Nine compounds from ChEMBL document CHEMBL1123882, “Potential antitumor agents. 51. Synthesis and antitumor activity of substituted phenazine-1-carboxamides” (J Med Chem, 1987) can be followed below.

Series [1] has as its system P388. Briefly: Optimal dose in mg/kg administered intraperitoneally on days 1,5 and 9 required to inhibit the growth of P388 leukemia cells was determined (in vivo). The class given is functional, Mus musculus. A digest of the protocol:
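Mice were inoculated ip with 10^6 P388 cells. Drug was given ip as a solution in 0.1 mL 30% v/v EtOH/water on days 1, 5 and 9. The optimal dose (mg/kg per day) is the one giving maximal increase in life span; survivors were scored at 50 days, in groups of six.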

Series [2] deals with L1210. Briefly: Nanomolar concentration required to reduce the growth of L1210 cells in culture to 50% of control values after 70 h (in vitro). The class given is functional, cell-based. The conditions noted are these: Mus musculus, L1210, 70 h. The procedure, abridged:
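L1210 cells were grown in culture with drug for 70 h. IC50 is the drug concentration (nM) reducing growth to 50% of control values.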

Series [3] has as its system Lewis lung carcinoma cell line. Briefly: (§1) Optimal dose required after intraperitoneal administration on days 5,9 and 13 to inhibit the growth of lewis lung carcinoma (LL) cells was determined (in vivo). The class given is functional, Mus musculus. The procedure, abridged: (§2)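 Mice were inoculated iv with 10^6 Lewis lung cells. Drug was given ip in 0.1 mL 30% v/v EtOH/water on days 5, 9 and 13. The optimal dose (mg/kg per day) is the one giving maximal increase in life span; survivors were scored at 60 days, in groups of six.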

In series [4] the test system is Lewis lung carcinoma cell line. The series can be described thus: Average increase in life span of treated animals over control groups of tumor-bearing untreated animals when given at optimal dose;NA means no significant effect (in vivo). The class given is functional, organism-based. The conditions noted are these: Mus musculus. The procedure, abridged: (§3)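 Mice received drug ip as a solution in 0.1 mL 30% v/v EtOH/water at the optimal dose. For P388, 10^6 cells were inoculated ip and drug given on days 1, 5 and 9. For LL, 10^6 cells were inoculated iv and drug given on days 5, 9 and 13. ILS is the mean life-span increase over untreated tumor-bearing controls, significant above 20% (P388) or 40% (LL). Groups were of six. NA means no significant activity up to acutely toxic doses.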

The test system of series [5] is P388. The series can be described thus: (§4) Average increase in life span of treated animals over control groups of tumor-bearing untreated animals when given at optimal dose (in vivo). The class given is functional, Mus musculus. The procedure, abridged: (§5)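 Mice inoculated ip with 10^6 P388 cells (drug ip on days 1, 5, 9) or iv with 10^6 Lewis lung cells (drug ip on days 5, 9, 13). Drug given as a solution in 0.1 mL 30% v/v EtOH/water, in mg/kg per day. Value is the average life-span increase versus untreated tumor-bearing controls at the optimal dose. Significance thresholds: ILS >20% (P388), >40% (LL). Groups of six.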

Series [6] can be described thus: Lipophilicity (HPLC). The class given is physicochemical.
Series [7] concerns P388. Briefly: (§6) Average increase in life span of treated animals over control groups of tumor-bearing untreated animals when given at optimal dose; NA means no significant activity (in vivo). The class given is functional, organism-based. The conditions noted are these: Mus musculus. The procedure, abridged: as §3
In series [8] the test system is Lewis lung carcinoma cell line. The series is described as §6. As to conditions: Mus musculus. The class given is functional, organism-based. A digest of the protocol: as §3
A short description of series [9]: as §1. The class given is functional, Mus musculus. A digest of the protocol:
as §2

The nature of series [10]: as §4. The class given is functional, Mus musculus. The procedure, abridged: as §5
In series [11] the test system is Lewis lung carcinoma cell line. Briefly: Average increase in life span of treated animals over control groups of tumor-bearing untreated animals when given at optimal dose;NA means no significant activity (in vivo). The class given is functional, organism-based. As to conditions: Mus musculus. A digest of the protocol:
as §3

Series [12] deals with P388. The series can be described thus: Average increase in life span of treated animals over control groups of tumor-bearing untreated animals when given at optimal dose of 150 mg/kg/day;NA means no significant activity (in vivo). The class given is functional, organism-based. The conditions noted are these: Mus musculus. A digest of the protocol:
as §3

Series [13] relates to Lewis lung carcinoma cell line. The series can be described thus: Average increase in life span of treated animals over control groups of tumor-bearing untreated animals when given at optimal dose of 25 mg/kg/day; NA means no significant activity (in vivo). The class given is functional, organism-based. The conditions noted are these: Mus musculus, in the assay text read “225 mg/kg/day” for “25 mg/kg/day”. A digest of the protocol:
as §3

Take `Cc1ccc(C(=O)NCCN(C)C)c2nc3ccccc3nc12`: the OD in series [1] was 100 mg/kg/day; in series [3], 150 mg/kg/day. Further, the midpoint of inhibition in [2], the IC50, lay at 0.4 µM. For the same compound, the ILS max entry in series [4] is “Not significant”; in [5], 28. Moreover, the Rm in series [6] is on record as 0.08.
On to `COc1cccc2nc3c(C(=O)NCCN(C)C)cccc3nc12`, for which the OD in series [1] was 150 mg/kg/day. The compound further gave an IC50 in [2] of 5 µM. The ILSmax result in [7] is “Not significant”. For the same compound, the Rm in series [6] is listed as -0.44.
`O=C(NCCN1CCOCC1)c1cccc2nc3ccccc3nc12`: the OD in series [1] and in series [3] was 225 mg/kg/day each time. Besides, the IC50 in series [2] was determined as 11 µM. In addition, the ILSmax entry in series [7] and in series [8] was “Not significant” each time. Further, the Rm in series [6] was -0.21.
Regarding `COc1ccc2nc3c(C(=O)NCCN(C)C)cccc3nc2c1`, the OD in [1] was 100 mg/kg/day; in series [3], 150 mg/kg/day. The same compound gave an IC50 in series [2] of 4.1 µM. Further, the ILSmax result in series [7] and in series [8] was “Not significant” throughout. Moreover, the Rm in series [6] is given as -0.27.
For `O=C(NCCNCCO)c1cccc2nc3ccccc3nc12`, the OD in series [1] and in [3] was 65 mg/kg/day each time. Further, 2 µM corresponded to half-maximal inhibition in series [2] (IC50). Also, the ILS max result in series [7] and in series [8] was “Not significant” each time. Moreover, the Rm in series [6] was -0.32.
Consider `CN(C)CCNC(=O)c1cccc2c1nc1ccccc1[n+]2[O-]`, for which the OD in [1] and in series [9] was 150 mg/kg/day each time. It took 3 µM to reach half-maximal inhibition in [2] (IC50). Further, the ILS max in series [5] stood at 81; in [10], 51. Also, the Rm in series [6] was -0.58.
With `CN(C)CCCCNC(=O)c1cccc2nc3ccccc3nc12`, the results for the OD in [1] and in [3] were 150 mg/kg/day and 225 mg/kg/day, respectively. The same compound registered an IC50 in series [2] of 1.17 µM. The ILS max result was “Not significant” in [11] and 49 in series [5]. For the same compound, the Rm in series [6] was -0.11.
On to `CN(C)CCCNC(=O)c1cccc2nc3ccccc3nc12`, for which the values for the OD in series [1] and in series [3] were 150 mg/kg/day and 225 mg/kg/day, respectively. Besides, in series [2], the IC50 is 1.5 µM. Moreover, the ILSmax entry in [12] and in series [13] was “Not significant” each time. Besides, the Rm in series [6] is -0.21.
In series [1], `COc1ccc(C(=O)NCCN(C)C)c2nc3ccccc3nc12` came in with an OD of 225 mg/kg/day. Further, in series [2], it took 0.55 µM to reach half-maximal inhibition (IC50). Further, the ILSmax entry in series [7] was “Not significant”. Further, the Rm in series [6] is on record as -0.41.
